Paper PMC3457677 (International Journal of Nanomedicine, 2012)
≈ marks a conversion by molar mass, not a printed value.

What was measured:
[1] = cited from earlier work
[2] = system: human lung carcinoma (A549) cell line; assay: MTT cytotoxicity assay; format: cell-based; details: A549, 72 h, read-out: IC50 (μg/mL) on cell lines A549
Method in brief: (§1)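 Cells were grown in DMEM with 10% FBS and 1% antibiotics at 37°C under 5% CO2 and seeded in 96-well plates at 5 × 10^4 cells/well (A549: 5 × 10^3) until confluent. Free or SLN-encapsulated compound was added for 72 h. After a PBS wash, MTT (25 μg/mL) was given for 2 h, formazan was dissolved in DMSO and read at 550 nm. IC50 came from a four-parameter logistic fit; n = 6.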

[3] = system: human hepatocellular liver carcinoma (HepG2) cell line; assay: MTT cytotoxicity assay; format: cell-based; details: HepG2, 72 h, read-out: IC50 (μg/mL) on cell lines HepG2
Method in brief: as §1

[4] = system: human breast adenocarcinoma with estrogen receptor (MCF7) cell line; assay: MTT cytotoxicity assay; format: cell-based; details: MCF7, 72 h, read-out: IC50 (μg/mL) on cell lines MCF7
Method in brief: as §1

[5] = system: human breast adenocarcinoma (MDA-MB-231) cell line; assay: MTT cytotoxicity assay; format: cell-based; details: MDA-MB-231, 72 h, read-out: IC50 (μg/mL) on cell lines MDA-MB-231
Method in brief: as §1

[6] = system: human oral squamous cell carcinoma (Ca9-22) cell line; assay: MTT cytotoxicity assay; format: cell-based; details: Ca9-22, 72 h, read-out: IC50 (μg/mL) on cell lines Ca9-22
Method in brief: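 Ca9-22 cells grown in DMEM with 10% FBS and 1% antibiotics at 37°C, 5% CO2. Seeded at 5 × 10^4 cells/well and grown to confluence. Free or SLN-encapsulated test compound (added solution at 40 μg/mL) applied for 72 hours. After a PBS wash, MTT (25 μg/mL) for 2 h, then DMSO. Absorbance read at 550 nm; IC50 from a four-parameter logistic fit.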

In vitro release study = format: physicochemical; details: pH 7.4 PBS containing 1% F-127
Method in brief: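 Dialysis bags (MWCO 12,000–14,000 Da, pre-soaked 12 h in water) held 1 mL SLN suspension in 100 mL pH 7.4 phosphate buffer with 1% Pluronic F-127 (sink) at 37°C. At intervals, 1 mL receiver aliquots were withdrawn and replaced with fresh medium. Drug was quantified by C18 HPLC with electrochemical detection. Release percentage was fitted to kinetic models; n = 4.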

[7] = In vivo pharmacokinetics after intravenous bolus; set-up: species or system Wistar rats; details: male, Wistar, rat, plasma, 4.7 mg/kg
Method in brief: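 Fasted male Wistar rats (200–250 g) under urethane anaesthesia received a jugular vein injection of 4.7 mg/kg. The free-drug solution was in ethanol/PEG 400/tetraglycol/water. Heart blood (0.3 mL) was taken at set times, and plasma was extracted with dichloromethane using diclofenac as internal standard, then analysed by HPLC-ECD. A compartment model was fitted; AUC0–∞ by trapezoidal rule plus extrapolation, Cl = dose/AUC0–∞; n = 3.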

[8] = Biodistribution in tissues and organs after intravenous administration; format: in vivo; details: Wistar rats, 4.7 mg/kg intravenous, 30 minutes
[9] = Solubility of PK-L4 in aqueous and receptor media; format: physicochemical; details: compared: pH 7.4 PBS, pH 7.4 PBS containing 1% F-68, pH 7.4 PBS containing 1% F-127
[10] = cited from earlier work; remark: listed apart in the source

Best-fitting release kinetics model (In vitro release study)	AUC(0-inf) [7]	MRT [7]	Vd [7]	clearance [7]	half-life ([7]; half-life alpha, after intravenous bolus, rat plasma)	Compound	half-life in plasma [1]	IC50 [2]	IC50 [3]	IC50 [4]	IC50 [5]	IC50 [6]	Main sites of PK-L4 deposition in tissues [8]	Solubility of PK-L4 in receptor media [9]	Solubility in water and biocompatible media [10]
–	–	–	–	–	–	COc1cc(NS(C)(=O)=O)ccc1Nc1c2ccccc2nc2ccccc12 [Amsacrine]	20 to 30 min	–	–	–	–	–	–	–	–
–	–	–	–	–	–	COc1cccc2c1C(=O)c1c(O)c3c(c(O)c1C2=O)C[C@@](O)(C(=O)CO)C[C@@H]3O[C@H]1C[C@H](N)[C@H](O)[C@H](C)O1 [Doxorubicin solution, reference compound]	–	0.4 µg/mL (≈ 0.736 µM)	0.11 µg/mL (≈ 0.202 µM)	0.43 µg/mL (≈ 0.791 µM)	0.51 µg/mL (≈ 0.938 µM)	0.14 µg/mL (≈ 0.258 µM)	–	–	–
Higuchi order	1160 ± 87 ng·h/mL	61 ± 8.7 min	4.12 ± 0.395 L/kg	67.9 mL/min/kg	4.68 ± 1.38 min	COc1ccc(Nc2c3ccccc3nc3occ(Cl)c23)cc1 [PK-L4, 3-Chloro-4-[(4-methoxyphenyl)amino]furo[2,3-b]quinoline]	–	0.11 µg/mL (≈ 0.339 µM)	0.04 µg/mL (≈ 0.123 µM)	8.47 µg/mL (≈ 26.1 µM)	2.14 µg/mL (≈ 6.59 µM)	0.04 µg/mL (≈ 0.123 µM)	mainly located in the spine, followed by the lungs, brain, small intestine, and heart	pH 7.4 PBS containing 1% F-127 exhibited the best solubility	water insoluble
